Data on 5 molecules can be found in ChEMBL document CHEMBL1131196, “Design and synthesis of hydrazinopeptides and their evaluation as human leukocyte elastase inhibitors” (J Med Chem, 1998).

Numbered stars: 1 amine (or outer) side, 2 acyl side, 3 side chain; on linkers, the order of the positions; unused ones are H or OH. Square brackets hold non-standard residues; d marks the D form. Peptide text beside a SMILES is read from it. * marks the point of attachment. X1 = O=C([C@H]1CCCN1N[*:1])[*:2]; Cbz = O=C(OCc1ccccc1)*; NHiPr = CC(C)N*

One data set deals with T1, Neutrophil elastase (Homo sapiens, UniProt P08246).
T1 sequence (P08246 whole entry): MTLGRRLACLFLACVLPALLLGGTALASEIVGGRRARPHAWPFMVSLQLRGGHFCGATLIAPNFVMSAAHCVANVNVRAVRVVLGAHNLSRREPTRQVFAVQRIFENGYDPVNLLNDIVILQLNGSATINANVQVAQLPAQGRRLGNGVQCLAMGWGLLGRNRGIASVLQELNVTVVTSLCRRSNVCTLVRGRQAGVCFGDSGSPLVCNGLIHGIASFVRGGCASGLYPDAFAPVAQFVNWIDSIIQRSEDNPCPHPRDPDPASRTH
The experiment in a line: Inhibition constant of compound measured toward human leukocyte elastase (HLE) at pH 8 and 25 degree C. An outline of the steps: (§1)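 Chromogenic p-nitroanilide substrates, with MeO-Suc-Ala-Ala-Pro-Val-pNA for HLE. Enzymes were HLE 20 nM or PPE 22 nM, with inhibitors at 25–300 µM. Assays ran in 0.05 M Hepes pH 8.0 with 10% v/v DMSO at 25 °C, monitoring p-nitroaniline release continuously at 405 nm. Initial rates were fit to competitive inhibition. Ki came from a linear plot of Km(app)/Vm vs [I]; reversibility was checked by buffer exchange.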

The next data set concerns the target Pancreatic elastase (Sus scrofa, UniProt P08419+P00772). The experiment in a line: Inhibition constant of compound measured toward porcine Pancreatic elastase at pH 8 and 25 degree C. In kind it is protein assay. Summed up: as §1
For data set [1], the target named is T2, Neutrophil elastase (Homo sapiens) (UniProt P08246).
T2 sequence (whole entry): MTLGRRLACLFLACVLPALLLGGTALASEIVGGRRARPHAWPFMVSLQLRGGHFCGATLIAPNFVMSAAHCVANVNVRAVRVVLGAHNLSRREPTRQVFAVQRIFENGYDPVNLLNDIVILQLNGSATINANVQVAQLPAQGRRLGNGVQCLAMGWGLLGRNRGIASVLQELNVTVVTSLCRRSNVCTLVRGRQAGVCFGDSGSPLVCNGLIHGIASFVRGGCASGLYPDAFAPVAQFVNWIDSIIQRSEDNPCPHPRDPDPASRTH
The data set can be described thus: (§2) Kinetic parameter was calculated by Michaelis equation catalyzed by Leukocyte elastase at 25 degree C and pH 8. An outline of the steps:
(§3)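 HLE at 200 nM, in 0.05 M Hepes pH 8.0 with 10% v/v DMSO and no NaCl, at 25 °C. Hydrolysis was read either by absorbance at 250 nm (substrate 5–50 µM) or by C8 reverse-phase HPLC (substrate 5–20 µM). For HPLC, products at 2–5 min were quantified against a Z-Ala-Ala-Pro-Val calibration. kcat and Km came from least-squares Michaelis fits. For HPLC, kcat/Km came from the linearized rate below Km.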

A short description of data set [2]: The catalytic efficiency is the ratio of kcat to that of Km. An outline of the steps: as §3
Substrate in data set [3]: CC(C)NC(=O)[C@H](C)NC(=O)[C@H](C)NC(=O)[C@@H](NC(=O)[C@H]1CCCN1C(=O)[C@H](C)NC(=O)[C@H](C)NC(=O)OCc1ccccc1)C(C)C
The data set is described as §2. An outline of the steps: as §3

Substrate in data set [4]: CC(C)NC(=O)[C@H](C)NC(=O)[C@H](C)NNC(=O)[C@@H](NC(=O)[C@H]1CCCN1C(=O)[C@H](C)NC(=O)[C@H](C)NC(=O)OCc1ccccc1)C(C)C
The data set is described as §2. An outline of the steps:
as §3

Broadly, the Ki is the equilibrium dissociation constant of an inhibitor or competing ligand from its target. Take `CC(C)NC(=O)[C@H](C)NC(=O)[C@H](C)NC(=O)[C@@H](NNC(=O)[C@H]1CCCN1C(=O)[C@H](C)NC(=O)[C@H](C)NC(=O)OCc1ccccc1)C(C)C`: the Ki at Neutrophil elastase came to 595 µM; on Pancreatic elastase, 397 µM.

`CC(C)NC(=O)[C@H](C)NC(=O)[C@H](C)NNC(=O)[C@@H](NC(=O)[C@H]1CCCN1C(=O)[C@H](C)NC(=O)[C@H](C)NC(=O)OCc1ccccc1)C(C)C`: the k cat in data set [1] was 2.24 s⁻¹. Moreover, in data set [2], the k cat/Km was found to be 3150 M⁻¹ s⁻¹.

Consider `CC(C)NC(=O)[C@H](C)NC(=O)[C@H](C)NC(=O)[C@@H](NC(=O)[C@H]1CCCN1C(=O)[C@H](C)NC(=O)[C@H](C)NC(=O)OCc1ccccc1)C(C)C`, for which the k cat in data set [1] was 0.88 s⁻¹. Also, in data set [2], the k cat/Km was 6780 M⁻¹ s⁻¹.

For the molecule `CC(C)NC(=O)[C@H](C)NC(=O)[C@H](C)NC(=O)[C@@H](NC(=O)[C@H]1CCCN1NC(=O)[C@H](C)NC(=O)[C@H](C)NC(=O)OCc1ccccc1)C(C)C` (Cbz-AA[X1]VAA-NHiPr), the inhibitory constant (Ki) on Neutrophil elastase was determined as 65 µM; at Pancreatic elastase, 146 µM.

B1: Neutrophil elastase (Homo sapiens), P08246 (protein)
chain: MTLGRRLACLFLACVLPALLLGGTALASEIVGGRRARPHAWPFMVSLQLRGGHFCGATLIAPNFVMSAAHCVANVNVRAVRVVLGAHNLSRREPTRQVFAVQRIFENGYDPVNLLNDIVILQLNGSATINANVQVAQLPAQGRRLGNGVQCLAMGWGLLGRNRGIASVLQELNVTVVTSLCRRSNVCTLVRGRQAGVCFGDSGSPLVCNGLIHGIASFVRGGCASGLYPDAFAPVAQFVNWIDSIIQRSEDNPCPHPRDPDPASRTH
As a reminder, the Km is the substrate concentration at which the rate is half of its maximum. For the molecule B1, the Km was 131 µM in data set [3] and 712 µM in data set [4].
